Reference: ChEMBL document CHEMBL2086328, “¹⁸F-labeled 2-phenylquinoxaline derivatives as potential positron emission tomography probes for in vivo imaging of β-amyloid plaques” (Eur J Med Chem, 2012)
Calls of active or inactive are those of the source. The rule behind the calls is not given here.

Experiments:
[1] = Displacement of [125I]IMPY from amyloid beta (1 to 42) after 2 hrs by gamma counting
Procedure, shortened: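 Competition binding against [125I]IMPY (radiochemical purity >95%) on Aβ1-42 aggregates with 1% BSA solution; inhibitor 10^-4–10^-9.5 M; 37 °C, 2 h. Free and bound separated by vacuum filtration on GF/B filters, three PBS washes (0.02 M, pH 7.4, room temperature); filters gamma-counted. Three repeats; IC50 fitted, Ki from Cheng–Prusoff.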

[2] = molecular target: Amyloid-beta precursor protein (Homo sapiens) (UniProt P05067); assay: Binding affinity to beta-amyloid in normal human brain at 1.85 MBq/[…] after 1 hr by thioflavin-S based autoradiography; conditions: 1.85 M, tested as the 18F-labelled form
Sequence of Amyloid-beta precursor protein (Homo sapiens) (P05067 whole entry): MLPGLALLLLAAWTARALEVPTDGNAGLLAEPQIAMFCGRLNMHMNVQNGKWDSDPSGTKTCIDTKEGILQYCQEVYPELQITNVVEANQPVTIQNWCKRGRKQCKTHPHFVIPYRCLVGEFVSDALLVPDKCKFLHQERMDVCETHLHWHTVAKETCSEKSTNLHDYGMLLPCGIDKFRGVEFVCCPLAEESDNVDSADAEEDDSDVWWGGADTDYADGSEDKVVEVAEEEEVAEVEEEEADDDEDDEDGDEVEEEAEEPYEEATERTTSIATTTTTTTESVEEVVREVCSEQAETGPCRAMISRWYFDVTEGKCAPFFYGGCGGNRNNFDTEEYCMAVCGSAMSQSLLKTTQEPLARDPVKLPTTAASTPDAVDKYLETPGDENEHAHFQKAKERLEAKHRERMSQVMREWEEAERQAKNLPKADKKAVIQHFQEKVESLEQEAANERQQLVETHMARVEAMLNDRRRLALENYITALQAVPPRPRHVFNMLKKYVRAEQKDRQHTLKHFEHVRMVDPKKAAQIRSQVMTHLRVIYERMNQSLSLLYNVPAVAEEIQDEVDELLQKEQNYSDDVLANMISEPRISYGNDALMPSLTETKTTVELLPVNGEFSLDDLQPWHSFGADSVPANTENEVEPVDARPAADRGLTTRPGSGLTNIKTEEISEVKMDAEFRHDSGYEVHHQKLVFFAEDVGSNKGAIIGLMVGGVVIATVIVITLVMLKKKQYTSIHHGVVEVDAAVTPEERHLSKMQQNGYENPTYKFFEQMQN
Procedure, shortened: (§1)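 Paraffin human temporal-lobe sections (5 µm; AD case or control) deparaffinized through xylene and graded ethanol, then PBS (0.2 M, pH 7.4) for 30 min. Incubated with 18F tracer (1.85 MBq/200 µL), 1 h, room temperature; washed in 40% EtOH, rinsed in water; phosphor plate exposure 2 h.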

[3] = species on record: Mus musculus; assay: Binding affinity to beta-amyloid in APPswe/PSEN1 transgenic C57BL6 mouse model brain at 1.85 MBq/[…] after 1 hr by thioflavin-S based autoradiography; conditions: 1.85 M, tested as the 18F-labelled form
Procedure, shortened: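 Transgenic mouse brain sections deparaffinized, then incubated with 18F tracer (1.85 MBq/200 µL) for 1 h at room temperature. Washed in 40% EtOH, phosphor-imaged after 2 h exposure. Same sections then stained with 0.125% thioflavin-S in 10% EtOH for 3 min and imaged by fluorescence (excitation 405 nm, long-pass 505 nm).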

[4] = molecular target: Amyloid-beta precursor protein (Homo sapiens) (UniProt P05067); assay: Binding affinity to beta-amyloid in Alzheimer's disease patient brain at 1.85 MBq/[…] after 1 hr by thioflavin-S based autoradiography; conditions: 1.85 M, tested as the 18F-labelled form; procedure, shortened: as §1
[5] = Binding affinity to beta-amyloid

For `CNc1ccc2nc(-c3ccc(OCCOCCOCCF)cc3)cnc2c1`, the Ki [1] was 5.3 nM, the Activity [2] was “inactive” and the Activity [3] was “Active”. For the same compound, the Activity [4] was “Active”.

For `CNc1ccc(/C=C/c2ccc(OCCOCCOCC[18F])cc2)cc1` [FLORBETABEN F18], the Ki [5] was 2.22 nM.
